Platelet DG rel – platelet dense granule release activity; human platelet-rich plasma, SFLLRN dense granule ATP release, luminescence; 0.22% of 300,000 active; inhibition, %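 (compounds screened at 7.5 µM in platelet-rich plasma)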;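 active = mean replicate score, as percent of positive control, at or above 50; inconclusive = mean below 50 but at least one replicate at or above 50; inactive = mean and every replicate below 50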
SENP8 block-1 – SENP8 protease inhibition; AID 2540; 1.2% of 330,000 active; Q96LD8; purified SENP8, Z-RLRGG-aminoluciferin cleavage, luminescence; inhibition, % at 10 µM; in the data active = inhibition above about 50%
SENP7 block – blocks the human protease SENP7. recombinant SENP7, Z-RLRGG-aminoluciferin luminescence, 40 min. inhibition, % at 5 µM. 1.5% of 330,000 active. AID 434973;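 active = inhibition above about 50% at the single test dose, limit read from the data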;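 note: plate controls were DMSO with enzyme for no effect and no enzyme buffer wells for full effect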
SENP6 block – SENP6 protease inhibition; Q9GZR1; Recombinant SENP6 catalytic domain, aminoluciferin luminescence; inhibition, % at 10 µM; 1.8% of 330,000 active;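 active = inhibition above about 50% at the single tested dose, limit read from the data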;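 note: plate controls were DMSO wells with enzyme for no effect and DMSO wells lacking enzyme for full effect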
Target sequence (Q9GZR1 628-1112 limits assumed): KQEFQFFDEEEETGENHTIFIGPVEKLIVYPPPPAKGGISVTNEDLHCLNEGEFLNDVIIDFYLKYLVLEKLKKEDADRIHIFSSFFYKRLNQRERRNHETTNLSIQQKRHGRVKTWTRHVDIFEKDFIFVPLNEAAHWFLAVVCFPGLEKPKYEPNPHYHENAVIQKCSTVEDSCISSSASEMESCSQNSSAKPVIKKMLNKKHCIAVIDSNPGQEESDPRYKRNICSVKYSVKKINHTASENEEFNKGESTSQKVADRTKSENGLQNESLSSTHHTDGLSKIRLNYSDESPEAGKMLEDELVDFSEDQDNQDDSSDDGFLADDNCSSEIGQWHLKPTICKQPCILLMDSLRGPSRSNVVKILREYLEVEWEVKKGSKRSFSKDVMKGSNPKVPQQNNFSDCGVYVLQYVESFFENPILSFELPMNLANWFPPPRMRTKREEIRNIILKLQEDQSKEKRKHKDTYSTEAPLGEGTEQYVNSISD
SENP8 block-2 – blocks human SENP8 cleavage of Nedd8 substrate; Q96LD8; recombinant SENP8, Nedd8 substrate fluorescence; inhibition, % at 20 µM; 0.64% of 360,000 active; in the data active = inhibition mostly above about 40%, no sharp cut-off; inactive = mostly below about 27%
SENP1 inh – SENP1 (human) catalytic domain inhibition; inhibition, % at 10 µM; 0.21% of 360,000 active; AID 624204; recombinant SENP1 catalytic domain, CyPet-SUMO1-YPet FRET cleavage;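 active = inhibition at least 30% at 10 µM, raw YFP signal under a set limit, fluorescence ratio 0.5 to 1.5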;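 note: 0% = enzyme with DMSO and 100% = no enzyme wells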
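Test system: human SENP1 catalytic domain; medium: Tris pH 8 buffer plus EDTA, NaCl, BME, BSA, NP40, catalase; incubation: 50 min reaction at room temperature; technique: FRET, CFP and YFP emission; controls: no-enzyme low control and enzyme-plus-DMSO high control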
SENP8 conf – human SENP8 inhibition, confirmed | Recombinant SENP8, Z-RLRGG-aminoluciferin luminescence, 60 min | AID 488912 | shares compounds with SENP7 block | 40% of 6,200 active | inhibition, % at 12.5 µM;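 active = mean inhibition across replicates above about 50%, limit read from the data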
SENP6 confirm – human SENP6 inhibition, confirmed; recombinant SENP6, Z-RLRGG-aminoluciferin luminescence; 58% of 6,200 active; AID 488915; inhibition, % at 12.5 µM; shares compounds with SENP7 block
SENP7 confirm – confirmation of human SENP7 protease inhibitors; 69% of 6,200 active; inhibition, % at 12.5 µM; AID 488917; recombinant SENP7, Z-RLRGG-aminoluciferin luminescence, 40 min; shares compounds with SENP7 block
Casp3 select – selectivity test for SENP inhibitors: human caspase-3 inhibition; shares compounds with SENP7 block; purified caspase-3, Z-DEVD-aminoluciferin luminescence, 60 min; inhibition, % at 12.5 µM; 60% of 6,200 active; AID 488918;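 active = mean inhibition above about 50%, limit read from the data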;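 note: plate controls were enzyme with DMSO for no effect and wells without caspase-3 for full effect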
Luc interf – counter-screen for SENP inhibitors: luminescence interference. AID 488919. inhibition, % at 12.5 µM. shares compounds with SENP7 block. 39% of 6,200 active. Pre-incubated SENP8/Z-RLRGG-aminoluciferin, luciferase luminescence interference;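 active = mean inhibition above about 50% when retested at one dose, limit read from the data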;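 note: plate controls were DMSO wells with completed reaction for no effect and substrate without enzyme for full effect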
Starred values were filed as active, the others as inactive. Shown are actives, neighbours in structure and some others; about 2.6% of the full set was active somewhere.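 Rule for the calls, unless noted: active = mean inhibition above about 50% in the one-dose retest (limit read from the data); inactive = the rest.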

`CCn1c(C)c(C(C)=O)cc(C#N)c1=O` gave Platelet DG rel -2, SENP8 block-1 -5, SENP7 block 79*, SENP6 block 5, SENP8 block-2 11, SENP1 inh 1, SENP8 conf -7, SENP6 confirm -2, SENP7 confirm -6, Casp3 select -3 and Luc interf -5.
Screening Cc1cccc(N2CCN(Cc3cc(=O)n4ccsc4n3)CC2)c1C returned Platelet DG rel 1, SENP8 block-1 0, SENP7 block 3, SENP6 block 17, SENP8 block-2 0 and SENP1 inh -7.
Screening O=C1c2ccccc2NC(c2cnc3ccccc3n2)N1O (stereo not given) returned Platelet DG rel 3, SENP8 block-1 40, SENP7 block -1, SENP6 block 72*, SENP8 block-2 -169, SENP1 inh 1, SENP8 conf 12, SENP6 confirm 12, SENP7 confirm 7, Casp3 select 12 and Luc interf -7.
For O=C(c1ccc(-n2cccc2)cc1)N1CCCCC1 the results were Platelet DG rel 0, SENP8 block-1 -12, SENP7 block -21, SENP6 block -22, SENP8 block-2 14 and SENP1 inh 4.
For O=C(O)c1cc(N/N=C/c2ccc(OCc3ccccc3)cc2)ccc1Cl the results were Platelet DG rel -2, SENP8 block-1 72*, SENP7 block 30, SENP6 block 56*, SENP8 block-2 -8, SENP1 inh -1, SENP8 conf 60*, SENP6 confirm 54*, SENP7 confirm 74*, Casp3 select 15 and Luc interf 69*.
`CC(=O)c1sc(NC(=O)c2ccc3c(c2)OCO3)nc1C` gave Platelet DG rel 9, SENP8 block-1 70*, SENP7 block 82*, SENP6 block 80*, SENP8 block-2 -35, SENP1 inh -1, SENP8 conf 63*, SENP6 confirm 77*, SENP7 confirm 95*, Casp3 select 88* and Luc interf 77*.
For O=C(N/N=C/c1cccnc1)c1[nH]ncc1Br the results were Platelet DG rel 16, SENP8 block-1 1, SENP7 block 26, SENP6 block -9, SENP8 block-2 -1 and SENP1 inh 3.
Cc1nc2ccc(-c3nc4cc(N)ccc4o3)cc2[nH]1 was read as Platelet DG rel 22, SENP8 block-1 54*, SENP7 block 77*, SENP6 block 46, SENP8 block-2 -276, SENP1 inh -32, SENP8 conf 2, SENP6 confirm 78*, SENP7 confirm 96*, Casp3 select 90* and Luc interf 58*.
For Cc1nc(NC(=O)c2ccccc2)sc1-c1csc(Nc2cccc(Cl)c2)n1 the results were Platelet DG rel 4, SENP8 block-1 24, SENP7 block 9 and SENP6 block 39.
For CN=Cc1sc2ccccc2c1O the results were Platelet DG rel 7, SENP8 block-1 5, SENP7 block -5, SENP6 block -63, SENP8 block-2 -18 and SENP1 inh -102.
`COc1ccc(OC)c(CNC(=O)c2[nH]c(C(F)(F)F)nc2-c2ccccc2)c1` gave SENP8 block-2 22 and SENP1 inh 1.

Compound activity deposited in PubChem BioAssay by several laboratories.
